Active and inactive are the calls of the source. The rule behind the calls is not given here.

What is called ED50 is the dose at which the effect has come halfway, by size or by number of responders. The inhibition in vivo is the drop in the measured response relative to a control, in per cent.

Type in all cases: functional
The subject of experiment [1] is Rattus norvegicus. As to the kind of experiment: Antiallergic activity in iv dosed ovalbumin-sensitized CFHB rat assessed as inhibition of passive cutaneous anaphylaxis after 30 mins by Evans blue staining. Particulars: 0.5 h. The essentials: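 Rats passively sensitized with 0.1 mL of 1:25 donor anti-ovalbumen serum (IgE plus IgG) at four dorsal sites, then challenged iv 72 h later with ovalbumen 1 mg plus 1% Evans blue (0.5 mL). Compound in Tris buffer/saline given iv 30 s before challenge at ≥3 doses, ≥7 rats per group. Blue spots scored 0–4 at 30 min. ED50 read from the dose–response curve of % inhibition versus controls.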

In experiment [2] the test system is Rattus norvegicus. Kind of experiment: Antiallergic activity in po dosed ovalbumin-sensitized CFHB rat assessed as inhibition of passive cutaneous anaphylaxis after 30 mins by Evans blue staining.
The test system of experiment [3] is Rattus norvegicus. Kind of experiment: Antiallergic activity in ovalbumin-sensitized CFHB rat assessed as inhibition of passive cutaneous anaphylaxis at 10 mg/kg, iv after 30 mins by Evans blue staining. A digest of the protocol:
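Sensitized with diluted (1:25) donor serum at four back sites. Challenge came 72 h later, iv, with ovalbumen 1 mg and 1% Evans blue 0.5 mL. Compound dissolved in Tris buffer, diluted in saline, and injected iv 30 s pre-challenge. Groups had at least seven rats, with matched controls. Skin spots were scored 0–4 for severity and area after 30 min. % inhibition came from the test versus control score difference.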

As for `CCCCCOc1cc(S(C)(=N)=O)cc2c(=O)c3cc(C(=O)O)ccc3oc12` (stereo not drawn), the figures for the ED50 in experiment [1] and in experiment [2] (0.5 h) were 0.005 mg/kg and 1.62 mg/kg, respectively.
Take `CS(=N)(=O)c1ccc2oc3ccccc3c(=O)c2c1` (stereo not drawn): the inhibition entry in experiment [3] is “inactive”.
Take `CCOC(=O)N=S(C)(=O)c1ccc2oc3ccc(C(=O)O)cc3c(=O)c2c1` (stereo not drawn): in experiment [3] (0.5 h), the inhibition in vivo at 10 mg/kg is 89%.
In the case of `CS(=N)(=O)c1ccc2oc3ccc(C(=O)O)cc3c(=O)c2c1` (stereo not drawn), the ED50 in experiment [1] is 0.033 mg/kg; in experiment [2] (0.5 h), 2.72 mg/kg.
Regarding `CS(=O)(=NC(=O)c1ccccc1)c1ccc2oc3ccc(C(=O)O)cc3c(=O)c2c1` (stereo not drawn), in experiment [1], the median effective dose (ED50) amounted to 0.68 mg/kg.
Turning to `CCCCCCc1cc(S(C)(=N)=O)cc2c(=O)c3cc(C(=O)O)ccc3oc12` (stereo not drawn) [SUDEXANOX], the 50% effective dose (ED50) was 0.005 mg/kg in experiment [1] and 0.19 mg/kg in experiment [2] (0.5 h).
Take `Cc1ccc(S(=O)(=O)N=S(C)(=O)c2ccc3oc4ccc(C(=O)O)cc4c(=O)c3c2)cc1` (stereo not drawn): in experiment [1], the ED50 was 3.93 mg/kg.
Consider `O=C([O-])c1cc(=O)c2c(OCC(O)COc3cccc4oc(C(=O)[O-])cc(=O)c34)cccc2o1.[Na+].[Na+]` [CROMOLYN SODIUM], for which, in experiment [1], the 50% effective dose (ED50) was 1.21 mg/kg. Besides, in experiment [2], the ED50 entry was “inactive”.
With `Cc1ccc(S(=O)(=O)/N=S(\C)c2ccc3oc4ccc(C(=O)O)cc4c(=O)c3c2)cc1` (stereo not drawn), in experiment [1], the ED50 worked out at 0.43 mg/kg.
With `CCOC(=O)C1=CN=S(=O)(c2ccc3oc4ccc(C(=O)O)cc4c(=O)c3c2)C=C1O` (stereo not drawn), the inhibition result in experiment [3] was “inactive”.
For the compound `CCCCCCc1cc(S(C)(=O)=NC(N)=O)cc2c(=O)c3cc(C(=O)O)ccc3oc12` (stereo not drawn), the median effective dose (ED50) in experiment [1] amounted to 0.009 mg/kg.
On to `CC(=O)N=S(C)(=O)c1ccc2oc3ccc(C(=O)O)cc3c(=O)c2c1` (stereo not drawn), for which the median effective dose (ED50) in experiment [1] is 0.065 mg/kg.
`CS(=O)(=NC(N)=O)c1ccc2oc3ccc(C(=O)O)cc3c(=O)c2c1` (stereo not drawn): the ED50 in experiment [1] turned out to be 0.11 mg/kg; in experiment [2] (0.5 h), 8.6 mg/kg.

Values taken from ChEMBL document CHEMBL3227924, “Pharmacologically active sulfoximides: 5-hexyl-7-)S-methylsulfonimidoly) xanthone-2-carboxylic acid, a potent antiallergic agent” (1979).
